≈ marks a conversion by molar mass, not a printed value. Calls of active or inactive are those of the source. The calls are words filed in the database; no cut-off is given here.
Experiments:
Saccharomyces cerevisiae [1] = experiment: Antifungal activity against Saccharomyces cerevisiae CY-1a expressing ScKRE6 gene by microdilution method; assay type: functional
Candida albicans [2] = experiment: Antifungal activity against Candida albicans ATCC 90028 assessed as absence of outer layer of the cell wall at 1 ug/ml after 6 hrs by TEM; assay type: functional, organism-based
Method in brief: (§1)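 Budding yeast at 1 × 10³ cells/ml exposed to drug in MOPS-buffered RPMI for 6 h with shaking (legend gives 30°C). Cells fixed in 3% glutaraldehyde/0.1 M phosphate for 2 h. For mannan: stained 30 min with 10 μg/ml fluorescein–concanavalin A, fluorescence microscopy. For TEM: 2% OsO4 postfix, Spurr's resin, uranyl acetate/lead citrate stained sections.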

Saccharomyces cerevisiae [3] = experiment: Antifungal activity against Saccharomyces cerevisiae CY-3a expressing ScKRE6-CaSKN2 gene by microdilution method; assay type: functional
Saccharomyces cerevisiae [4] = experiment: Antifungal activity against Saccharomyces cerevisiae CY-5a expressing ScKRE6-CaSKN1 gene by microdilution method; assay type: functional
Saccharomyces cerevisiae [5] = experiment: Antifungal activity against Saccharomyces cerevisiae AY-10c expressing ScKRE6 gene by microdilution method; assay type: functional
Candida albicans [6] = experiment: Antifungal activity against Candida albicans ATCC 24433 in SDB media by microdilution method; assay type: functional
Method in brief: (§2)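 Broth microdilution per NCCLS at 30°C, inoculum 1 × 10³ to 3 × 10⁴ cells/ml. Medium was MEM, SDB, YNB, Spider or Lee's, all without Alamar Blue. End point MIC-2: 50% drop in OD600 against drug-free control. RPMI run used MOPS-buffered RPMI with Alamar Blue read at 570 nm. Duplicates.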

Pichia kudriavzevii [7] = experiment: Antifungal activity against Candida krusei ATCC 44507 by microdilution method; assay type: functional
Method in brief: (§3)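 Broth microdilution per NCCLS M27-A2 in MOPS-buffered RPMI with Alamar Blue, incubated at 30°C. Starting inoculum 1 × 10³ to 3 × 10⁴ cells/ml. End point MIC-2: 50% reduction in A570 against drug-free control. Duplicate runs, repeated on another day if they disagreed.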

Nakaseomyces glabratus [8] = experiment: Antifungal activity against Candida glabrata ATCC 48435 by microdilution method; assay type: functional; method in brief: as §3
Candida albicans [9] = experiment: Antifungal activity against Candida albicans ATCC 24433 in YNB media by microdilution method; assay type: functional; method in brief: as §2
Candida albicans [10] = experiment: Antifungal activity against Candida albicans ATCC 24433 in MEM media by microdilution method; assay type: functional; method in brief: as §2
Saccharomyces cerevisiae [11] = experiment: Antifungal activity against Saccharomyces cerevisiae CY-4a expressing ScKRE6-CaKRE6 gene by microdilution method; assay type: functional
Candida albicans [12] = experiment: Antifungal activity against Candida albicans ATCC 24433 by microdilution method; assay type: functional; method in brief: as §3
Candida albicans [13] = experiment: Antifungal activity against Candida albicans ATCC 24433 in Spider media by microdilution method; assay type: functional; method in brief: as §2
Candida albicans [14] = experiment: Antifungal activity against Candida albicans ATCC 90028 by microdilution method; assay type: functional; method in brief: as §3
Candida albicans [15] = experiment: Antifungal activity against Candida albicans ATCC 24433 in RPMI media by microdilution method; assay type: functional; method in brief: as §3
Candida albicans [16] = experiment: Antifungal activity against Candida albicans ATCC 24433 in Lee's media by microdilution method; assay type: functional; method in brief: as §2
Nakaseomyces glabratus [17] = experiment: Antifungal activity against Candida glabrata ATCC 48435 infected in Slc::ddY mouse assessed as survival rate at 10 mg/kg, po tid administered 1 hr post infection for 1 day measured on day 14; assay type: functional
Method in brief: (§4)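 Five-week-old female Slc:ddY mice, made neutropenic with cyclophosphamide 200 mg/kg ip 4 days before and 1 day after infection. SDA-grown cells in 0.1% Tween 80 saline were injected into the tail vein: C. albicans 2.6 × 10⁴ cells, C. glabrata 2.4 × 10⁸ cells. Oral dosing at 1, 4 and 7 h post-infection. Controls got 5% glucose with 1% lactic acid. 10 mice/group; mortality followed 14 or 30 days.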

Nakaseomyces glabratus [18] = experiment: Inhibition of beta-1.6-glucan synthesis in Candida glabrata ATCC 48435 assessed as [14C] glucose incorporation after 3 hrs; assay type: functional, organism-based
Method in brief: (§5)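 Exponential cells suspended in RPMI 1640 (A595 about 0.6) with drug and [14C]glucose, 3 h at 30°C with occasional shaking. Cells extracted with 3% NaOH at 80°C for 1 h; mannan precipitated with Fehling's reagent. Insoluble fraction digested overnight with Zymolyase to separate β-1,6-glucan. Percent change in incorporated radioactivity against control.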

Candida albicans [19] = experiment: Antifungal activity against Candida albicans ATCC 90028 assessed as inhibition of hyphal elongation at 0.25 ug/ml in HFM-7 medium using crystal violet stain by light microscopy; assay type: functional, organism-based
Pichia kudriavzevii [20] = experiment: Antifungal activity against Candida krusei ATCC 44507 assessed as inhibition of adherence of fungal cell to human A549 cells; assay type: functional, organism-based
Method in brief: (§6)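 Yeast pretreated with drug in MOPS-buffered RPMI at 30°C overnight without shaking. 100 or 200 cells in DPBS overlaid on confluent A549 monolayers (DMEM/10% FBS), 45 min at 37°C, 5% CO2. Washed, covered with SDA, colonies counted after 48 h at 30°C. Percent reduction of adherence; triplicate, mean ± SD.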

Candida albicans [21] = experiment: Inhibition of beta-1.6-glucan synthesis in Candida albicans ATCC 90028 assessed as [14C] glucose incorporation after 3 hrs; assay type: functional, organism-based; method in brief: as §5
Candida albicans [22] = experiment: Antifungal activity against Candida albicans ATCC 90028 infected in reconstituted human vaginal epithelium tissue assessed as inhibition of fungal cell invasion in to the tissue at 0.25 ug/ml using […] and methylene blue stain by light microscopy; assay type: functional, organism-based
Method in brief: (§7)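 RHVE (A431 keratinocytes) infected with 2 × 10⁶ ATCC 90028 cells that had been pretreated with drug. Drug also added to the maintenance medium. After 24 h at 37°C, 5% CO2, tissue fixed in formaldehyde; semithin sections stained with […]/methylene blue and examined by light microscopy.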

[23] = Cmax in Slc::ddY mouse at 10 mg/kg, po tid administered 1 hr post infection for 1 day; assay type: ADME, organism-based; design: dose 10 mg/kg, route oral; settings: in vivo
Nakaseomyces glabratus [24] = experiment: Antifungal activity against Candida glabrata ATCC 48435 infected in Slc::ddY mouse assessed as survival rate at 3.3 mg/kg, po tid administered 1 hr post infection for 1 day measured on day 14; assay type: functional; method in brief: as §4
Candida albicans [25] = experiment: Antifungal activity against Candida albicans ATCC 90028 assessed as degradation of mannan layer of the cell wall at 1 ug/ml after 6 hrs using fluorescein-conjugated concanavalin A stain by fluorescent microscopy; assay type: functional, organism-based; method in brief: as §1
Pichia kudriavzevii [26] = experiment: Inhibition of beta-1.6-glucan synthesis in Candida krusei ATCC 44507 assessed as [14C] glucose incorporation after 3 hrs; assay type: functional, organism-based; method in brief: as §5
Candida albicans [27] = experiment: Antifungal activity against Candida albicans ATCC 90028 infected in Slc::ddY mouse assessed as survival rate at 10 mg/kg, po tid administered 1 hr post infection for 1 day measured on day 30; settings: ATCC 90028, po
[28] = Half life in Slc::ddY mouse at 10 mg/kg, po tid administered 1 hr post infection for 1 day; assay type: ADME, organism-based; design: dose 10 mg/kg, route oral; settings: in vivo
Nakaseomyces glabratus [29] = experiment: Antifungal activity against Candida glabrata ATCC 48435 assessed as inhibition of adherence of fungal cell to human A549 cells; assay type: functional, organism-based; method in brief: as §6
Candida albicans [30] = experiment: Antifungal activity against Candida albicans ATCC 90028 assessed as inhibition of hyphal elongation at 0.25 ug/ml in Spider medium using crystal violet stain by light microscopy; assay type: functional, organism-based
Candida albicans [31] = experiment: Inhibition of beta-1.6-glucan synthesis in Candida albicans ATCC 90028 assessed as [14C] glucose incorporation at 0.063 ug/ml after 3 hrs; assay type: functional, organism-based; method in brief: as §5
Candida albicans [32] = experiment: Antifungal activity against Candida albicans ATCC 90028 assessed as inhibition of hyphal elongation at 0.25 ug/ml in Lee's medium using crystal violet stain by light microscopy; assay type: functional, organism-based
Candida albicans [33] = experiment: Antifungal activity against Candida albicans ATCC 90028 infected in reconstituted human vaginal epithelium tissue assessed as inhibition of fungal cell invasion in to the tissue at 1 ug/ml using […] and methylene blue stain by light microscopy; assay type: functional, organism-based; method in brief: as §7
Candida albicans [34] = experiment: Antifungal activity against Candida albicans ATCC 90028 assessed as inhibition of adherence of fungal cell to human A549 cells; assay type: functional, organism-based; method in brief: as §6
Candida albicans [35] = experiment: Antifungal activity against Candida albicans ATCC 90028 assessed as degradation of mannan layer of the cell wall at >0.25 ug/ml after 6 hrs using fluorescein-conjugated concanavalin A stain by fluorescent microscopy; assay type: functional, organism-based; method in brief: as §1

SMILES	MIC (Saccharomyces cerevisiae [1]) [µg/mL]	MIC (Saccharomyces cerevisiae [3]) [µg/mL]	MIC (Saccharomyces cerevisiae [4]) [µg/mL]	MIC (Saccharomyces cerevisiae [5]) [µg/mL]	MIC (Candida albicans [6]) [µg/mL]	MIC (Pichia kudriavzevii [7]) [µg/mL]	MIC (Nakaseomyces glabratus [8]) [µg/mL]	MIC (Candida albicans [9]) [µg/mL]	MIC (Candida albicans [10]) [µg/mL]	MIC (Saccharomyces cerevisiae [11]) [µg/mL]	MIC (Candida albicans [12]) [µg/mL]	MIC (Candida albicans [13]) [µg/mL]	MIC (Candida albicans [14]) [µg/mL]	MIC (Candida albicans [15]) [µg/mL]	MIC (Candida albicans [16]) [µg/mL]	further results
Cc1c(-c2ccccc2)c(N2CC[C@H](N(C)C)C2)n2c(nc3ccccc32)c1C#N	0.125 (≈ 0.316 µM)	0.125 (≈ 0.316 µM)	0.25 (≈ 0.632 µM)	0.125 (≈ 0.316 µM)	2 (≈ 5.06 µM)	0.25 (≈ 0.632 µM)	0.016 (≈ 0.0405 µM)	16 (≈ 40.5 µM)	> 16	0.125 (≈ 0.316 µM)	> 32	0.063 (≈ 0.159 µM)	> 32	> 16	0.125 (≈ 0.316 µM)	Activity (Candida albicans [2]): Active
CCc1c(C)c(C#N)c2nc3ccccc3n2c1NCCN(CC)CC	8 (≈ 22.9 µM)	8 (≈ 22.9 µM)	16 (≈ 45.8 µM)	8 (≈ 22.9 µM)		16 (≈ 45.8 µM)	1 (≈ 2.86 µM)			16 (≈ 45.8 µM)	8 (≈ 22.9 µM)		16 (≈ 45.8 µM)			
Cc1c(-c2ccccc2)c(N2CC[C@H](N(C)C)C2)n2c(nc3ncccc32)c1C#N	0.5 (≈ 1.26 µM)	0.25 (≈ 0.631 µM)	0.25 (≈ 0.631 µM)	0.25 (≈ 0.631 µM)	4 (≈ 10.1 µM)	0.5 (≈ 1.26 µM)	0.125 (≈ 0.315 µM)	16 (≈ 40.4 µM)	> 16	0.25 (≈ 0.631 µM)	> 32	0.125 (≈ 0.315 µM)	> 32	> 16	0.125 (≈ 0.315 µM)	survival at 10 mg/kg (Nakaseomyces glabratus [17]): 100%; inhibition (Nakaseomyces glabratus [18]): Active; Activity (Candida albicans [19]): Active; Activity (Pichia kudriavzevii [20]): Active; inhibition (Candida albicans [21]): Active; Activity (Candida albicans [22]): Active; Cmax [23]: 710 ng/mL; survival at 3.3 mg/kg (Nakaseomyces glabratus [24]): 90%; Activity (Candida albicans [25]): Active; inhibition (Pichia kudriavzevii [26]): Active; survival at 10 mg/kg (Candida albicans [27]): 50%; half-life [28]: 4.4 h; Activity (Nakaseomyces glabratus [29]): Active; Activity (Candida albicans [30]): Active; inhibition (Candida albicans [31]): Active; Activity (Candida albicans [32]): Active; Activity (Candida albicans [33]): Active; Activity (Candida albicans [34]): Active; Activity (Candida albicans [35]): Active

— ChEMBL document CHEMBL1671665, “Effect of beta-1,6-glucan inhibitors on the invasion process of Candida albicans: potential mechanism of their in vivo efficacy” (Antimicrob Agents Chemother, 2009)
